Data: ChEMBL document CHEMBL4024754, “Development of Potent, Protease-Resistant Agonists of the Parathyroid Hormone Receptor with Broad β Residue Distribution” (J Med Chem, 2017)
Activity calls are given as the source filed them. No cut-off for these calls is given here. Numbered stars: 1 amine (or outer) side, 2 acyl side, 3 side chain; on linkers, the order of the positions; unused ones are H or OH. Square brackets hold non-standard residues; d marks the D form. Peptide text beside a SMILES is read from it. * marks the point of attachment. NH(1S,2S-2-CONH2-cPent) = NC(=O)[C@H]1CCC[C@@H]1N*; ACPC(1S,2S) = N[C@H]1CCC[C@@H]1C(=O)*; X1 = O=C([C@H]1CCC[C@@H]1N[*:1])[*:2]; X2 = O=C([C@H]1CNC[C@@H]1N[*:1])[*:2]; Aib = CC(C)(N)C(=O)O

How the values were obtained:
[1] = target: T1, Parathyroid hormone/parathyroid hormone-related peptide receptor (Homo sapiens) (UniProt Q03431); assay: Agonist activity at human PTH1 receptor expressed in human GP2.3 cells assessed as induction of cAMP after 12 to 20 mins by luciferase reporter gene assay relative to PTH(1 to 34 residues)-NH2; type: functional, cell-based
T1 sequence (whole entry): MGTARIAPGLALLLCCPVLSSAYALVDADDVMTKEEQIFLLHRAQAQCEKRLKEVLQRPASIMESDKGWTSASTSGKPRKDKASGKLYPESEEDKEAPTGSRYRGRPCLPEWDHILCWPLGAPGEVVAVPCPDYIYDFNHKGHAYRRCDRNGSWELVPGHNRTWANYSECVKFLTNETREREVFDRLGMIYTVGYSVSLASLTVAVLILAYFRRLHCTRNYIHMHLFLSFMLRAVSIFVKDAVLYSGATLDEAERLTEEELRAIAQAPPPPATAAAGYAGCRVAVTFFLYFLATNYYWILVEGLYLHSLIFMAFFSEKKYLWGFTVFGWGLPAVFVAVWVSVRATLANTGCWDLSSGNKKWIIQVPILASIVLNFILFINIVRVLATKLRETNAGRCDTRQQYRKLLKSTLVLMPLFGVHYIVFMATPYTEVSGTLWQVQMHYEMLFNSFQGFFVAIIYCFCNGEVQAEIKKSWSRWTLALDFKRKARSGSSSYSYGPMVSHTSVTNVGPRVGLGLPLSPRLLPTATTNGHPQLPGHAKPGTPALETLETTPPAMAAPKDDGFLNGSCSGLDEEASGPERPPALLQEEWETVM

[2] = target: T1, Parathyroid hormone/parathyroid hormone-related peptide receptor (Homo sapiens); assay: Agonist activity at human PTH1 receptor expressed in human GP2.3 cells assessed as induction of cAMP at 0.1 to 100 nM preincubated with protease activity quenched SGF up to 4 hrs followed by compound transfer to GP2.3 cells by luciferase reporter gene assay; type: functional, cell-based
Method in brief: (§1)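 Control samples: simulated gastric fluid neutralized with 10× PBS, or intestinal fluid mixed with acetonitrile/TFA quench solution, before adding peptide. Gastric controls held up to 4 h. Then diluted and tested on luciferin-loaded GP2.3 cells at 100−0.1 nM final, alongside freshly prepared peptide.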

[3] = target: T1, Parathyroid hormone/parathyroid hormone-related peptide receptor (Homo sapiens); assay: Agonist activity at human PTH1 receptor expressed in human GP2.3 cells assessed as induction of cAMP at 0.1 to 100 nM preincubated with protease activity quenched SIF followed by compound transfer to GP2.3 cells by luciferase reporter gene assay; type: functional, cell-based; method in brief: as §1
[4] = Stability in simulated gastric fluid assessed as pig pepsin-mediated proteolysis at 40 uM after 5 secs by RP-HPLC analysis; type: ADME, Sus scrofa; conditions: isolated protein, 5 s
Method in brief: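 Proteolysis quenched by transfer into 10× PBS, pH 7.4, giving 40 μM peptide. Analysed by analytical C18 RP-HPLC, 10–60% acetonitrile/0.1% TFA over 50 min. Intact peptide quantified by integrating its peak. Duplicate reactions run concurrently, standard deviation.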

[5] = target: T1, Parathyroid hormone/parathyroid hormone-related peptide receptor (Homo sapiens); assay: Agonist activity at human PTH1 receptor expressed in human GP2.3 cells assessed as induction of cAMP at 0.1 to 100 nM preincubated with SGF for 5 secs followed by compound transfer to GP2.3 cells by luciferase reporter gene assay; type: functional, cell-based
Method in brief: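 Quenched at set times with 10× PBS, diluted into CO2-independent medium, serially 1:10, then added to confluent GP2.3 cells (HEK293, hPTHR1 plus Glosensor cAMP reporter) preloaded 30 min with 0.5 mM D-luciferin. Final 100–0.1 nM. Luminescence read; two technical replicates; variable-slope sigmoidal fit.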

[6] = target: T2, Parathyroid hormone/parathyroid hormone-related peptide receptor (Homo sapiens, UniProt Q03431); assay: Agonist activity at human PTH1 receptor expressed in human GP2.3 cells assessed as induction of cAMP after 12 to 20 mins by luciferase reporter gene assay; type: functional, cell-based; conditions: read-out: EC50
T2 sequence (Q03431 whole entry): T1 sequence (whole entry)

[7] = target: T1, Parathyroid hormone/parathyroid hormone-related peptide receptor (Homo sapiens); assay: Agonist activity at extracellular domain truncate human PTH1 receptor expressed in GD5 cells assessed as induction of cAMP after 12 to 20 mins by luciferase reporter gene assay; type: functional, cell-based
Method in brief: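 HEK293-derived lines stably expressing Glosensor cAMP reporter plus full-length human PTHR1 (GP2.3) or ECD-truncated PTHR1 (GD5). Confluent monolayers preincubated at room temperature in CO2-independent medium with 0.5 mM D-luciferin until baseline stable (30 min), then varied agonist concentrations added. Maximal luminescence (12−20 min) used for sigmoidal variable-slope fits.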

[8] = target: T1, Parathyroid hormone/parathyroid hormone-related peptide receptor (Homo sapiens); assay: Displacement of [125I]-PTH(1 to 34 residues) from R0 state of human PTHR1 expressed in African green monkey COS7 cell membranes incubated for >1 hr in presence of GTPgammaS by gamma radiation method

Row | Structure (SMILES) | fold change (FC) [1] | EC50 [6] [nM] | Activity [7] | inhibition [8] | Activity [2] | Activity [3] | Stability [4] | Activity [5]
1 | CC[C@H](C)[C@H](NC(=O)[C@H](CCC(=O)O)NC(=O)[C@H](CO)NC(=O)[C@@H](NC(=O)[C@H]1CCC[C@@H]1N)C(C)C)C(=O)N[C@@H](CCC(N)=O)C(=O)N[C@H]1CCC[C@@H]1C(=O)N[C@@H](CCSC)C(=O)N[C@@H](Cc1cnc[nH]1)C(=O)N[C@@H](CC(N)=O)C(=O)N[C@@H](CC(C)C)C(=O)NCC(=O)N[C@@H](CCCCN)C(=O)N[C@H]1CCC[C@@H]1C(=O)N[C@@H](CC(C)C)C(=O)N[C@@H](CC(N)=O)C(=O)N[C@@H](CO)C(=O)N[C@H]1CCC[C@@H]1C(=O)N[C@@H](CCC(=O)O)C(=O)N[C@@H](CCCNC(=N)N)C(=O)N[C@H](C(=O)N[C@H]1CNC[C@@H]1C(=O)N[C@@H](Cc1c[nH]c2ccccc12)C(=O)N[C@@H](CC(C)C)C(=O)N[C@@H](CCCNC(=N)N)C(=O)N[C@H]1CNC[C@@H]1C(=O)N[C@@H](CCCCN)C(=O)N[C@@H](CC(C)C)C(=O)N[C@@H](CCC(N)=O)C(=O)N[C@H]1CCC[C@@H]1C(=O)N[C@H](C(=O)N[C@@H](Cc1cnc[nH]1)C(=O)N[C@@H](CC(N)=O)C(=O)N[C@H]1CCC[C@@H]1C(N)=O)C(C)C)C(C)C ({ACPC(1S,2S)}-VSEIQ[X1]MHNLGK[X1]LNS[X1]ERV[X2]WLR[X2]KLQ[X1]VHN-{NH(1S,2S-2-CONH2-cPent)}) | 8.7 |  |  |  | Active | Active |  | 
2 | CC[C@H](C)[C@H](NC(=O)[C@H](CCC(=O)O)NC(=O)[C@H](CO)NC(=O)[C@@H](NC(=O)[C@@H](N)CO)C(C)C)C(=O)N[C@@H](CCC(N)=O)C(=O)N[C@@H](CC(C)C)C(=O)N[C@@H](CCSC)C(=O)N[C@@H](Cc1cnc[nH]1)C(=O)N[C@@H](CC(N)=O)C(=O)N[C@@H](CC(C)C)C(=O)NCC(=O)N[C@@H](CCCCN)C(=O)N[C@H](CC(=O)N[C@@H](CC(C)C)C(=O)N[C@@H](CC(N)=O)C(=O)N[C@@H](CO)C(=O)N[C@@H](CCSC)CC(=O)N[C@@H](CCC(=O)O)C(=O)N[C@@H](CCCNC(=N)N)C(=O)N[C@H](C(=O)N[C@@H](CCC(=O)O)CC(=O)N[C@@H](Cc1c[nH]c2ccccc12)C(=O)N[C@@H](CC(C)C)C(=O)N[C@@H](CCCNC(=N)N)C(=O)N[C@@H](CCCCN)CC(=O)N[C@@H](CCCCN)C(=O)N[C@@H](CC(C)C)C(=O)N[C@@H](CCC(N)=O)C(=O)N[C@@H](CC(=O)O)CC(=O)N[C@H](C(=O)N[C@@H](Cc1cnc[nH]1)C(=O)N[C@@H](CC(N)=O)C(=O)N[C@H](CC(N)=O)Cc1ccccc1)C(C)C)C(C)C)Cc1c[nH]c2ccccc12 | 2.1 |  |  |  | Active | Active | Unstable | inactive
3 | CC[C@H](C)[C@H](NC(=O)[C@H]1CCC[C@@H]1NC(=O)[C@H](CCCCN)NC(=O)CNC(=O)[C@H](CCCCN)NC(=O)[C@H](CC(=O)O)NC(=O)[C@H](Cc1cnc[nH]1)NC(=O)[C@H](CC(C)C)NC(=O)[C@H]1CCC[C@@H]1NC(=O)[C@H](CCC(N)=O)NC(=O)[C@H]1CCC[C@@H]1NC(=O)[C@H](CCC(=O)O)NC(=O)[C@H](CO)NC(=O)[C@@H](NC(=O)[C@H]1CCC[C@@H]1N)C(C)C)C(=O)N[C@@H](CCC(N)=O)C(=O)N[C@@H](CC(=O)O)C(=O)N[C@H]1CCC[C@@H]1C(=O)N[C@@H](CCCNC(=N)N)C(=O)N[C@@H](CCCNC(=N)N)C(=O)N[C@@H](CCCNC(=N)N)C(=O)N[C@H]1CNC[C@@H]1C(=O)N[C@@H](CC(C)C)C(=O)N[C@@H](CC(C)C)C(=O)N[C@@H](CCC(=O)O)C(=O)N[C@H]1CNC[C@@H]1C(=O)N[C@@H](CC(C)C)C(=O)N[C@@H](CC(C)C)C(=O)NC(C)(C)C(=O)N[C@H]1CCC[C@@H]1C(=O)N[C@@H](CC(C)C)C(=O)N[C@@H](Cc1cnc[nH]1)C(=O)N[C@H](C(=O)N[C@H]1CCC[C@@H]1C(N)=O)[C@@H](C)O ({ACPC(1S,2S)}-VSE[X1]Q[X1]LHDKGK[X1]IQD[X1]RRR[X2]LLE[X2]LL[Aib][X1]LHT-{NH(1S,2S-2-CONH2-cPent)}) | 5.3 | 0.36 |  | Active |  |  |  | 

Continued, in another order:

Row | fold change (FC) [1] | EC50 [6] [nM] | Activity [7] | inhibition [8] | Structure (SMILES) | Activity [2] | Activity [3] | Stability [4] | Activity [5]
4 | 126 | 11.5 | Active |  | CC[C@H](C)[C@H](NC(=O)[C@H](CCC(=O)O)NC(=O)[C@H]1CCC[C@@H]1NC(=O)[C@@H](NC(=O)[C@@H](N)CO)C(C)C)C(=O)N[C@@H](CCC(N)=O)C(=O)N[C@@H](CC(C)C)C(=O)N[C@@H](CCSC)C(=O)N[C@@H](Cc1cnc[nH]1)C(=O)N[C@@H](CC(N)=O)C(=O)N[C@@H](CC(C)C)C(=O)NCC(=O)N[C@@H](CCCCN)C(=O)N[C@@H](Cc1cnc[nH]1)C(=O)N[C@@H](CC(C)C)C(=O)N[C@@H](CC(N)=O)C(=O)N[C@@H](CO)C(=O)N[C@@H](CCSC)C(=O)N[C@@H](CCC(=O)O)C(=O)N[C@@H](CCCNC(=N)N)C(=O)N[C@H](C(=O)N[C@@H](CCC(=O)O)C(=O)N[C@@H](Cc1c[nH]c2ccccc12)C(=O)N[C@@H](CC(C)C)C(=O)N[C@@H](CCCNC(=N)N)C(=O)N[C@@H](CCCCN)C(=O)N[C@@H](CCCCN)C(=O)N[C@@H](CC(C)C)C(=O)N[C@@H](CCC(N)=O)C(=O)N[C@@H](CC(=O)O)C(=O)N[C@H](C(=O)N[C@@H](Cc1cnc[nH]1)C(=O)N[C@@H](CC(N)=O)C(=O)N[C@@H](Cc1ccccc1)C(N)=O)C(C)C)C(C)C |  |  |  | 
5 | 7.4 | 0.51 |  | Active | CC[C@H](C)[C@H](NC(=O)[C@H](CC(C)C)NC(=O)[C@H]1CNC[C@@H]1NC(=O)[C@H](Cc1cnc[nH]1)NC(=O)[C@H](CC(C)C)NC(=O)[C@H](Cc1ccccc1)NC(=O)[C@H]1CNC[C@@H]1NC(=O)[C@H](CCCNC(=N)N)NC(=O)[C@H](CCCNC(=N)N)NC(=O)[C@H](CCCNC(=N)N)NC(=O)[C@H]1CCC[C@@H]1NC(=O)[C@H](CC(=O)O)NC(=O)[C@H](CCC(N)=O)NC(=O)[C@@H](NC(=O)[C@H]1CCC[C@@H]1NC(=O)[C@H](CCCCN)NC(=O)CNC(=O)[C@H](CCCCN)NC(=O)[C@H](CC(=O)O)NC(=O)[C@H](Cc1cnc[nH]1)NC(=O)[C@H](CC(C)C)NC(=O)[C@H]1CCC[C@@H]1NC(=O)[C@H](CCC(N)=O)NC(=O)[C@H]1CCC[C@@H]1NC(=O)[C@H](CCC(=O)O)NC(=O)[C@H](CO)NC(=O)[C@@H](NC(=O)[C@H]1CCC[C@@H]1N)C(C)C)[C@@H](C)CC)C(=O)N[C@@H](C)C(=O)N[C@H]1CCC[C@@H]1C(=O)N[C@H](C(=O)N[C@@H](Cc1cnc[nH]1)C(=O)N[C@H](C(=O)N[C@H]1CCC[C@@H]1C(N)=O)[C@@H](C)O)[C@@H](C)CC ({ACPC(1S,2S)}-VSE[X1]Q[X1]LHDKGK[X1]IQD[X1]RRR[X2]FLH[X2]LIA[X1]IHT-{NH(1S,2S-2-CONH2-cPent)}) |  |  |  | 
